Assay results published in ChEMBL document CHEMBL1124216, “A novel class of potential central nervous system agents. 3-Phenyl-2-(1-piperazinyl)-5H-1-benzazepines” (1988).

Key:
Format in all cases: functional
Mus musculus [1] = experiment: Antiexploratory activity (EXPL) of mice determined by an antimex activity meter,100 mg/kg of dose was administered perorally; No inhibition
Mus musculus [2] = experiment: Antimaximal electroshock seizure (MES) activity in mice after peroral administration of 10 mg/kg of compound; 0/5; settings: route oral
Mus musculus [3] = experiment: Antireserpine activity (RES) of mice after peroral administration of 100 mg/kg of compound; No inhibition; settings: route oral
Mus musculus [4] = experiment: Antimaximal electroshock seizure (MES) activity in mice after peroral administration of 100 mg/kg of compound; 5/5; settings: route oral
Mus musculus [5] = experiment: Antitremorine activity(TRM) of mice after peroral administration of 100 mg/kg of compound; Moderate inhibition (51-71%); settings: route oral
Mus musculus [6] = experiment: Antireserpine activity (RES) of mice after peroral administration of 50 mg/kg of compound; Slight inhibition (31-50%); settings: route oral
Mus musculus [7] = experiment: Antiexploratory activity (EXPL) of mice determined by an antimex activity meter, 50 mg/kg of dose was administered perorally; Slight inhibition (31-50%); settings: route oral
Mus musculus [8] = experiment: Antimaximal electroshock seizure (MES) activity in mice after peroral administration of 100 mg/kg of compound; 0/5; settings: route oral
Mus musculus [9] = experiment: Antitremorine activity(TRM) of mice after peroral administration of 100 mg/kg of compound; Slight inhibition (31-50%); settings: route oral
Mus musculus [10] = experiment: Antiexploratory activity (EXPL) of mice determined by an antimex activity meter, 50 mg/kg of dose was administered perorally; No inhibition; settings: route oral
Mus musculus [11] = experiment: Antireserpine activity (RES) of mice after peroral administration of 50 mg/kg of compound; No inhibition; settings: route oral
Mus musculus [12] = experiment: Antitremorine activity(TRM) of mice after peroral administration of 50 mg/kg of compound; No inhibition; settings: route oral
Mus musculus [13] = experiment: Antiexploratory activity (EXPL) of mice determined by an antimex activity meter, 100 mg/kg of dose was administered perorally; No inhibition; settings: route oral
Mus musculus [14] = experiment: Antitremorine activity(TRM) of mice after peroral administration of 100 mg/kg of compound; settings: route oral
Mus musculus [15] = experiment: The homovanillic acid (HVA) levels in mouse brain at 10 mg/kg of dose.
Procedure, shortened: (§1)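 Mice dosed orally in 0.5% aqueous tragacanth; brains of five mice per compound pooled. Homovanillic acid measured in brain extracts and reported as brain level.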

Mus musculus [16] = experiment: Exploratory activity of mice determined by an antimex activity meter, 10 mg/kg of dose was administered perorally; settings: route oral
Mus musculus [17] = experiment: 3,4 -Dihydroxy phenylacetic acid (DOPAC) levels in mouse brain at 10 mg/kg dose.
Procedure, shortened: (§2)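 Male Std-ddY mice, 20-25 g, dosed orally with compound in 0.5% aqueous tragacanth. DOPAC was measured fluorometrically after purification by column chromatography on Sephadex G-10 and QAE-Sephadex. Brains from five mice per compound were pooled for each determination.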

Mus musculus [18] = experiment: Antiexploratory activity (EXPL) of mice determined by an antimex activity meter, 50 mg/kg of dose was administered perorally; Moderate inhibition (51-71%); settings: route oral
Canis familiaris = experiment: Inhibition of apomorphine induced emesis in dogs at 1 mg/kg of dose.; settings: Canis lupus familiaris
Procedure, shortened: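 Beagle dogs (10-15 kg), groups of three, given compound po in a gelatin capsule; 2 h later apomorphine hydrochloride 0.3 mg/kg sc. Vomiting counted for 1 h; mean inhibition as percent of control. ED50 is the dose giving 50% inhibition of emesis, by Litchfield-Wilcoxon.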

Mus musculus [19] = experiment: Exploratory activity of mice determined by an antimex activity meter, 50 mg/kg of dose was administered perorally; settings: Mus musculus, po
Procedure, shortened: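 Male Std-ddY mice (20-25 g), five per dose; compound in 0.5% aqueous tragacanth given orally. Two hours later each mouse placed in an Animex activity meter cage and locomotor activity counted for 3 min. Mean suppression expressed as percent inhibition of control; ED50 by Litchfield-Wilcoxon.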

Mus musculus [20] = experiment: 3,4 -Dihydroxy phenylacetic acid (DOPAC) levels in mouse brain at 50 mg/kg dose.; procedure, shortened: as §2
Mus musculus [21] = experiment: Antiexploratory activity (EXPL) of mice determined by an antimex activity meter, 10 mg/kg of dose was administered perorally; No inhibition; settings: route oral
Mus musculus [22] = experiment: The homovanillic acid (HVA) levels in mouse brain at 50 mg/kg of dose.; procedure, shortened: as §1
Mus musculus [23] = experiment: Antiexploratory activity (EXPL) of mice determined by an antimex activity meter, 100 mg/kg of dose was administered perorally; Moderate inhibition (51-71%); settings: route oral
Mus musculus [24] = experiment: Antireserpine activity (RES) of mice after peroral administration of 100 mg/kg of compound; Moderate inhibition (51-71%); settings: route oral
Mus musculus [25] = experiment: Antitremorine activity(TRM) of mice after peroral administration of 100 mg/kg of compound; No inhibition; settings: route oral
Mus musculus [26] = experiment: Antimaximal electroshock seizure (MES) activity in mice after peroral administration of 100 mg/kg of compound; 3/5; settings: route oral
Mus musculus [27] = experiment: Antipentylene tetrazole activity was determined in mice when administered perorally; settings: po
Procedure, shortened: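 Groups of five male Std-ddY mice received compound orally in 0.5% tragacanth, then pentylenetetrazole 175 mg/kg ip. Blockade of the tonic extensor component scored as anticonvulsant. ED50 was the dose protecting 50% of animals (Litchfield-Wilcoxon).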

Mus musculus [28] = experiment: Antimaximal electroshock seizure activity was determined in mice when administered perorally; settings: po
Mus musculus [29] = experiment: Antimaximal electroshock seizure (MES) activity in mice after peroral administration of 100 mg/kg of compound; 4/5; settings: route oral

## CCc1ccc2c(c1)CC=C(c1ccccc1)C(N1CCN(C(C)C)CC1)=N2.O=C(O)/C=C/C(=O)O
Mus musculus [1]
  Inhibition: <30%
Mus musculus [2]
  Activity: 0
Mus musculus [3]
  inhibition in vivo at 100 mg/kg: < 30%
Mus musculus [4]
  Activity: 5
Mus musculus [5]
  inhibition in vivo at 100 mg/kg: 51%

## Fc1ccc(C2=CCc3ccccc3N=C2N2CCNCC2)cc1
Mus musculus [6]
  inhibition in vivo at 50 mg/kg: 31%
Mus musculus [7]
  inhibition in vivo at 50 mg/kg: 31%

## CCCN1CCN(C2=Nc3ccc(CC)cc3CC=C2c2ccccc2)CC1.O=C(O)/C=C/C(=O)O
Mus musculus [1]
  Inhibition: <30%
Mus musculus [3]
  inhibition in vivo at 100 mg/kg: < 30%
Mus musculus [8]
  Activity: 0
Mus musculus [9]
  inhibition in vivo at 100 mg/kg: 31%

## COc1ccc(C2=CCc3ccccc3N=C2N2CCN(C)CC2)cc1
Mus musculus [6]
  inhibition in vivo at 50 mg/kg: 31%
Mus musculus [10]
  inhibition in vivo at 50 mg/kg: < 30%

## O=C(CCCN1CCN(C2=Nc3ccccc3CC=C2c2ccc(Cl)cc2)CC1)c1ccc(F)cc1
Mus musculus [11]
  inhibition in vivo at 50 mg/kg: < 30%
Mus musculus [7]
  inhibition in vivo at 50 mg/kg: 31%

## O=C(c1ccc(F)cc1)C1CCN(C2=Nc3ccccc3CC=C2c2ccc(Cl)cc2)CC1
Mus musculus [10]
  inhibition in vivo at 50 mg/kg: < 30%
Mus musculus [12]
  inhibition in vivo at 50 mg/kg: < 30%
Mus musculus [3]
  inhibition in vivo at 100 mg/kg: < 30%
Mus musculus [8]
  Activity: 0

## C#CCN1CCN(C2=Nc3ccc(Br)cc3CC=C2c2ccccc2)CC1
Mus musculus [13]
  inhibition in vivo at 100 mg/kg: < 30%
Mus musculus [14]
  inhibition in vivo at 100 mg/kg: < 30%
Mus musculus [3]
  inhibition in vivo at 100 mg/kg: < 30%
Mus musculus [8]
  Activity: 0

## CCCN1CCN(C2=Nc3ccccc3CC=C2c2ccc(F)cc2)CC1.O=C(O)/C=C/C(=O)O
Mus musculus [15]
  Control: 328%
Mus musculus [16]
  inhibition in vivo at 10 mg/kg: 18.5%
Mus musculus [17]
  Control: 166%
Mus musculus [18]
  inhibition in vivo at 50 mg/kg: 51%
Canis familiaris
  inhibition in vivo at 1 mg/kg: 100%
Mus musculus [19]
  inhibition in vivo at 50 mg/kg: 61.4%
Mus musculus [20]
  Control: 317%
Mus musculus [21]
  inhibition in vivo at 10 mg/kg: < 30%
Mus musculus [22]
  Control: 557%

## CCCCN1CCN(C2=Nc3ccc(CC)cc3CC=C2c2ccccc2)CC1.O=C(O)/C=C/C(=O)O
Mus musculus [1]
  Inhibition: <30%
Mus musculus [3]
  inhibition in vivo at 100 mg/kg: < 30%
Mus musculus [8]
  Activity: 0
Mus musculus [9]
  inhibition in vivo at 100 mg/kg: 31%

## Clc1ccc(C2=CCc3ccccc3N=C2N2CCN(Cc3ccccc3)CC2)cc1
Mus musculus [6]
  inhibition in vivo at 50 mg/kg: 31%
Mus musculus [10]
  inhibition in vivo at 50 mg/kg: < 30%

## Clc1ccc(C2=CCc3ccccc3N=C2N2CCCCC2)cc1
Mus musculus [10]
  inhibition in vivo at 50 mg/kg: < 30%
Mus musculus [12]
  inhibition in vivo at 50 mg/kg: < 30%
Mus musculus [3]
  inhibition in vivo at 100 mg/kg: < 30%
Mus musculus [8]
  Activity: 0

## CN1CCN(C2=Nc3ccccc3CC=C2c2ccccc2Cl)CC1.Cl.Cl
Mus musculus [23]
  inhibition in vivo at 100 mg/kg: 51%
Mus musculus [24]
  inhibition in vivo at 100 mg/kg: 51%
Mus musculus [8]
  Activity: 0
Mus musculus [9]
  inhibition in vivo at 100 mg/kg: 31%

## Cl.OC1CCN(C2=Nc3ccccc3CC=C2c2ccc(F)cc2)CC1
Mus musculus [10]
  inhibition in vivo at 50 mg/kg: < 30%
Mus musculus [12]
  inhibition in vivo at 50 mg/kg: < 30%
Mus musculus [3]
  inhibition in vivo at 100 mg/kg: < 30%
Mus musculus [8]
  Activity: 0

## CCN1CCN(C2=Nc3ccc(Br)cc3CC=C2c2ccccc2)CC1.Cl.Cl
Mus musculus [13]
  inhibition in vivo at 100 mg/kg: < 30%
Mus musculus [25]
  inhibition in vivo at 100 mg/kg: < 30%
Mus musculus [26]
  Activity: 3
Mus musculus [27]
  ED50: 17.2 mg/kg
Mus musculus [3]
  inhibition in vivo at 100 mg/kg: < 30%
Mus musculus [28]
  ED50: 30.7 mg/kg

## Cl.Cl.OCCN1CCN(C2=Nc3ccc(Cl)cc3CC=C2c2ccccc2)CC1
Mus musculus [13]
  inhibition in vivo at 100 mg/kg: < 30%
Mus musculus [2]
  Activity: 0
Mus musculus [27]
  ED50: 26.5 mg/kg
Mus musculus [29]
  Activity: 4
Mus musculus [3]
  inhibition in vivo at 100 mg/kg: < 30%
Mus musculus [28]
  ED50: 49.5 mg/kg
Mus musculus [5]
  inhibition in vivo at 100 mg/kg: 51%

## Cl.Cl.OCCN1CCN(C2=Nc3ccccc3CC=C2c2ccc(F)cc2)CC1
Mus musculus [15]
  Control: 243%
Mus musculus [16]
  inhibition in vivo at 10 mg/kg: 19.6%
Mus musculus [17]
  Control: 262%
Mus musculus [18]
  inhibition in vivo at 50 mg/kg: 51%
Canis familiaris
  inhibition in vivo at 1 mg/kg: 100%
Mus musculus [19]
  inhibition in vivo at 50 mg/kg: 68.4%
Mus musculus [20]
  Control: 369%
Mus musculus [21]
  inhibition in vivo at 10 mg/kg: < 30%
Mus musculus [22]
  Control: 349%

## Cc1ccc2c(c1)CC=C(c1ccccc1)C(N1CCN(C)CC1)=N2.Cl.Cl
Mus musculus [13]
  inhibition in vivo at 100 mg/kg: < 30%
Mus musculus [25]
  inhibition in vivo at 100 mg/kg: < 30%
Mus musculus [26]
  Activity: 3
Mus musculus [27]
  ED50: 50.9 mg/kg
Mus musculus [3]
  inhibition in vivo at 100 mg/kg: < 30%
Mus musculus [28]
  ED50: 86.1 mg/kg

## CN1CCN(C2=Nc3ccccc3CC=C2c2cccc(Cl)c2)CC1.Cl.Cl
Mus musculus [10]
  inhibition in vivo at 50 mg/kg: < 30%
Mus musculus [24]
  inhibition in vivo at 100 mg/kg: 51%
Mus musculus [8]
  Activity: 0

## CN1CCN(C2=Nc3ccc(Br)cc3CC=C2c2ccccc2)CC1.Cl.Cl
Mus musculus [13]
  inhibition in vivo at 100 mg/kg: < 30%
Mus musculus [27]
  ED50: 8.3 mg/kg
Mus musculus [14]
  inhibition in vivo at 100 mg/kg: > 71%
Mus musculus [3]
  inhibition in vivo at 100 mg/kg: < 30%
Mus musculus [4]
  Activity: 5
Mus musculus [28]
  ED50: 31.2 mg/kg
